Key:
[1] = Half life in pH 7.4 phosphate buffer at 5 uM by HPLC method; format: physicochemical
How it was run: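 Compound dissolved at 5 µM in phosphate buffer (pH 1.2, 6.8 or 7.4), held at 37 °C for 24 h. Aliquots taken at intervals and analysed by HPLC. t1/2 = 0.693/k from linear regression of pseudo-first-order kinetics.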

[2] = biological target: T1, Organic cation/carnitine transporter 2 (Homo sapiens, UniProt O76082); test: Ratio of drug transport assessed as OCTN2 transporter mediated drug uptake in human Caco2 cells at 1 to 800 uM in presence of Na+ to drug transport assessed as OCTN2 transporter mediated drug uptake in human Caco2 cells at 1 to 800 uM in presence of N-methyl-D-glucamine; format: ADME, cell-based; conditions: caco-2, 800 µM
T1 sequence (O76082 whole entry): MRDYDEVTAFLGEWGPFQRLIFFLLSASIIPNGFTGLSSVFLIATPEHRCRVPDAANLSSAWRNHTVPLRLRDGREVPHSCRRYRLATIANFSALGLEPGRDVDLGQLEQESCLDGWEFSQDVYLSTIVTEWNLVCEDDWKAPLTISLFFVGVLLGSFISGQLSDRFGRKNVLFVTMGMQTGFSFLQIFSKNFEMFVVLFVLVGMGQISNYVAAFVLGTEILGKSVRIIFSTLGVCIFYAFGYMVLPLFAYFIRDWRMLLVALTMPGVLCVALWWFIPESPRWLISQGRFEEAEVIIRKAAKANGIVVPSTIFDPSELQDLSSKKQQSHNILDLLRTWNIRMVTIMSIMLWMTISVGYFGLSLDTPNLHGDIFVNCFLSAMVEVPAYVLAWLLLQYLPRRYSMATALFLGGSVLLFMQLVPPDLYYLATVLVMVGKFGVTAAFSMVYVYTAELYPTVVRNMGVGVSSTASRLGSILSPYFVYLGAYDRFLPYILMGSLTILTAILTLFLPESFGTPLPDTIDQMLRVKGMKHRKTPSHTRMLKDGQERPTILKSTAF

[3] = biological target: T2, Organic cation/carnitine transporter 2 (Rattus norvegicus, UniProt O70594); test: Ratio of drug transport assessed as OCTN2 transporter mediated effective permeability in rat jejunum at 76 uM in absence of L-carnitine to drug transport assessed as OCTN2 transporter mediated effective permeability in rat jejunum at 76 uM in presence of L-carnitine; format: ADME
T2 sequence (O70594 whole entry): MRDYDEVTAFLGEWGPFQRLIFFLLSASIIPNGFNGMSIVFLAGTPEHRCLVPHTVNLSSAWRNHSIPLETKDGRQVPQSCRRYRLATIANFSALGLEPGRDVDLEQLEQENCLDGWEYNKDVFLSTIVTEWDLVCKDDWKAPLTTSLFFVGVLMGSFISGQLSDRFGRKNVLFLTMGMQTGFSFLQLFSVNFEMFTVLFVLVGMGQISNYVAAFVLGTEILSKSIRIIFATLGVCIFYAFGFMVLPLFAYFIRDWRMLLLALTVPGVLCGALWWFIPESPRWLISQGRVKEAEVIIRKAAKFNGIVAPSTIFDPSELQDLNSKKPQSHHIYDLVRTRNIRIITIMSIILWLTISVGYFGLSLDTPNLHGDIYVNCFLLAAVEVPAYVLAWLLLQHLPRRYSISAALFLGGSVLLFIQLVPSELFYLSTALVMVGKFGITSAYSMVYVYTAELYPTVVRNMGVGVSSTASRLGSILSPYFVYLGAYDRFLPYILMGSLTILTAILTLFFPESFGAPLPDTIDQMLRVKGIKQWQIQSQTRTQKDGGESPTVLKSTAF

Rattus norvegicus = test: AUC (0 to 24 hrs) in Wistar rat at 50 mg/kg, po administered as single dose by UPLC-MS/MS method; format: ADME, organism-based; set-up: dose 50 mg/kg, time < 24 hr, route oral; conditions: in vivo
How it was run: (§1)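 Wistar rats, six per group, single oral dose equivalent to 50 mg/kg gemcitabine; separate group given gemcitabine iv at 7.5 mg/kg. Oral sampling at 5, 10, 15, 30 min and 1, 2, 4, 6, 8, 12, 24 h; iv at 15, 30 min and 2, 4, 8, 12, 24 h. Blood into THU-pretreated heparinized tubes, centrifuged 3000 × g 15 min, plasma at -80 °C. Prodrug and gemcitabine quantified by UPLC-MS/MS. F = AUCpo×Div/AUCiv/Dpo×100%.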

[4] = Terminal half-life in Wistar rat at 50 mg/kg, po administered as single dose by UPLC-MS/MS method; format: ADME, organism-based; conditions: in vivo, read-out: beta t1/2 (converted); how it was run: as §1
[5] = biological target: T2, Organic cation/carnitine transporter 2; test: Ratio of drug transport assessed as OCTN2 transporter mediated effective permeability in rat duodenum at 76 uM in absence of L-carnitine to drug transport assessed as OCTN2 transporter mediated effective permeability in rat duodenum at 76 uM in presence of L-carnitine; format: ADME
Heart = test: Drug uptake in mouse heart at 102 mg/kg, po administered as single dose at 0.5 hrs post dose; format: ADME, organism-based; conditions: in vivo
How it was run: (§2)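 Mice, three per time point, single oral dose of 102 mg/kg (equivalent to 50 mg/kg gemcitabine). Heart, liver, spleen, lung, kidney and brain collected at 0.16, 0.5 and 2 h, rinsed in saline. 0.3 g tissue homogenized 1 min in 1 mL saline, spun 13,000 rpm 4 °C 5 min. Gemcitabine measured in supernatant.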

Spleen = test: Drug uptake in mouse spleen at 102 mg/kg, po administered as single dose at 2 hrs post dose; format: ADME, organism-based; conditions: in vivo; how it was run: as §2
Lung = test: Drug uptake in mouse lung at 102 mg/kg, po administered as single dose at 2 hrs post dose; format: ADME, organism-based; conditions: in vivo; how it was run: as §2
Mus musculus [6] = test: Toxicity in Kunming mouse assessed as […] degeneration in cardiac muscle at 102 mg/kg, po administered once daily for 14 days by hematoxylin/eosin staining based optical microscopic analysis; format: organism-based; conditions: in vivo, 336 h
How it was run: (§3)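 Kunming mice, four per group, dosed orally once daily for 14 days with 102 mg/kg or saline control; body weight recorded every other day. Heart, liver, spleen, lung and kidney fixed in 10% buffered formalin, paraffin-embedded, sectioned, stained with hematoxylin and eosin, and examined by optical microscopy.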

Mus musculus [7] = test: Toxicity in Kunming mouse assessed as […] degeneration in spleen at 102 mg/kg, po administered once daily for 14 days by hematoxylin/eosin staining based optical microscopic analysis; format: organism-based; conditions: in vivo, 336 h; how it was run: as §3
Mus musculus [8] = test: Toxicity in Kunming mouse assessed as […] degeneration in lung at 102 mg/kg, po administered once daily for 14 days by hematoxylin/eosin staining based optical microscopic analysis; format: organism-based; conditions: in vivo, 336 h; how it was run: as §3
Mus musculus [9] = test: Toxicity in Kunming mouse assessed as inflammatory infiltrates in cardiac muscle at 102 mg/kg, po administered once daily for 14 days by hematoxylin/eosin staining based optical microscopic analysis; format: organism-based; conditions: in vivo, 336 h; how it was run: as §3
Mus musculus [10] = test: Toxicity in Kunming mouse assessed as fibrosis in kidney at 102 mg/kg, po administered once daily for 14 days by hematoxylin/eosin staining based optical microscopic analysis; format: organism-based; conditions: in vivo, 336 h; how it was run: as §3
[11] = biological target: T1, Organic cation/carnitine transporter 2; test: Drug transport assessed as Vmax for OCTN2 transporter mediated drug uptake in human Caco2 cells after 10 mins by Eadie-Hofstee plot method; format: ADME, cell-based; conditions: caco-2, 10 min

## C[N+](C)(C)CC(CC(=O)[O-])OC(=O)CCCCC(=O)Nc1ccn([C@@H]2O[C@H](CO)[C@@H](O)C2(F)F)c(=O)n1 (stereo not given in full)
[1]
  half-life at 5 µM: 45.8 h
[2]
  Ratio: 2 to 10
[3]
  Ratio: 11
Rattus norvegicus
  AUC: 24300 ng·h/mL
[4]
  half-life: 6.8 h
[5]
  Ratio: 11
Heart
  Drug uptake: Active
Spleen
  Drug uptake: Not Active
Lung
  Drug uptake: Not Active
Mus musculus [6]
  Activity: Non-Toxic
Mus musculus [7]
  Activity: Non-Toxic
Mus musculus [8]
  Activity: Non-Toxic
Mus musculus [9]
  Activity: Non-Toxic
Mus musculus [10]
  Activity: Non-Toxic
[11]
  Vmax: 0.286 nmol/mg

From ChEMBL document CHEMBL4049387, “Combination of l-Carnitine with Lipophilic Linkage-Donating Gemcitabine Derivatives as Intestinal Novel Organic Cation Transporter 2-Targeting Oral Prodrugs” (J Med Chem, 2017)
